Data set [1] concerns the target human HAB TSPO (Homo sapiens, UniProt P30536). It is filed as binding. As to conditions: pKi – logD for human cerebellum HAB.
A short description of data set [2]: Measurement of LogD. It is filed as physicochemical. To be noted: n-octanol/sodium phosphate buffer, pH 7.4. In outline:
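Partition of each carbon-11-labelled test compound between n-octanol and sodium phosphate buffer (pH 7.4), run at room temperature. Radioactivity distribution between the phases gives logD.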

This is an account of results in paper PMC4210126 (ACS Chemical Neuroscience, 2014).

Molecules are shown by their SMILES.

Usually logD stands for lipophilicity at a set pH, counting ionised and neutral species. A higher logD goes with higher lipophilicity.

human HAB TSPO, sequence (P30536 whole entry): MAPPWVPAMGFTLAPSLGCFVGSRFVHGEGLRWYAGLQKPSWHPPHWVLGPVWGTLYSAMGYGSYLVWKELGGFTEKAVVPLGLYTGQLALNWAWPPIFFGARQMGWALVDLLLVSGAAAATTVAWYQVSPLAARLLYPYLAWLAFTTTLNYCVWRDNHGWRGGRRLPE

For `CCC(C)N(C)C(=O)c1cc2ccccc2c(-c2ccccc2Cl)n1` (centres unmarked) [Ligand 1], the LipE in data set [1] was 4.37. Further, the logD in data set [2] stood at 3.97 ± 0.18.
